Measured values from ChEMBL document CHEMBL1127326, “Antitumor agents. 148. Synthesis and biological evaluation of novel 4 beta-amino derivatives of etoposide with better pharmacological profiles” (1994).
Several values for one entry are separate records, joined by “and”; a condition that tells them apart may be missing. Equal entries are not always repeated.

Columns and labels:
Nucleic Acid = test: Percentage inhibition of cellular protein-DNA complex formation; assay type: functional; conditions: Homo sapiens
[1] = molecular target: DNA topoisomerase II (Homo sapiens) (UniProt P11388+Q02880); test: 50% inhibition of human DNA topoisomerase II; assay type: protein assay
Tumor Cell line [2] = test: Drug concentration required to inhibit total cell growth; assay type: functional, Homo sapiens; conditions: read-out: Log TGI (converted)
Outline: (§1)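 NCI panel of 54 human tumor lines from eight cancer types, mostly seeded at 20 000 cells/well. Cells were preincubated 24 h without drug, then exposed to five 10-fold dilutions for 48 h, fixed and stained with sulforhodamine B, and read spectrophotometrically. Versus control, GI50 (50% growth inhibition), TGI (0% growth) and LC50 (−50% growth) were calculated; mean graph midpoints average all lines.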

KB [3] = test: Cytotoxicity against KB cells after a 3 day incubation; assay type: functional, Homo sapiens; conditions: read-out: ID50 (the source's name)
Outline: (§2)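 KB cells (parental ATCC line and resistant variants) exposed to drug at five concentrations […] for 3 days. ID50 is the concentration giving 50% reduction in cell number, derived from the degree of inhibition at the five concentrations.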

Tumor Cell line [4] = test: Drug molar concentration required to inhibit 50% of human tumor cell growth; assay type: functional; outline: as §1
Tumor Cell line [5] = test: LC 50 is the concentration required to cause 50% cell death; assay type: functional; conditions: Homo sapiens, read-out: Log LC50 (the source's name) (converted)
Outline: (§3)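 NCI in vitro panel of 54 human tumor cell lines from eight cancer types, mostly seeded at 20 000 cells/well and preincubated 24 h without drug. Five 10-fold dilutions were then added for a further 48 h. Cells were fixed in situ and stained with sulforhodamine B, and bound dye was read spectrophotometrically. LC50 (−50% growth versus control) was taken from five-point dose-response curves and reported as the log10 mean-graph midpoint across lines.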

KB [6] = test: 50% reduction in the number of KB 7D (topoisomerase II, aMDR) resistant variant; assay type: functional, Homo sapiens; conditions: Homo sapiens, KB; read-out: ID50 (the source's name); outline: as §2
KB [7] = test: 50% reduction in the number of KB ATCC cells; assay type: functional; conditions: Homo sapiens, read-out: ID50 (the source's name); outline: as §2
[8] = tested on: Panel (56 tumour cell lines); test: In vitro anti tumor activity against human tumor cell lines was determined; assay type: functional
Outline: (§4)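 NCI in vitro screen of 54 human tumour lines from eight cancer types. Cells seeded mostly at 20 000/well, preincubated 24 h without drug, then exposed to five 10-fold dilutions for 48 h. Cells fixed in situ, stained with sulforhodamine B, bound dye solubilised and read spectrophotometrically. GI50, TGI (0% growth) and LC50 (-50% growth) were taken from dose-response curves relative to control. Mean-graph midpoints averaged across all lines.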

NCI-H23 = test: (§5) In vitro anti tumor activity against human non-small cell lung cancer cell lines was determined; conditions: NCI-H23, read-out: Log GI50 (converted)
RXF 393 = test: (§6) In vitro anti tumor activity against human tumor Renal cancer cell lines was determined; assay type: functional; outline: as §4
ACHN = test: as §6; assay type: functional; outline: as §4
786-0 = test: as §6; assay type: functional; outline: as §4
SN12C = test: as §6; assay type: functional; outline: as §4
TK-10 = test: as §6; assay type: functional; outline: as §4
UO-31 = test: as §6; assay type: functional; outline: as §4
CAKI-1 = test: as §6; assay type: functional; outline: as §4
MOLT-4 = test: (§7) In vitro anti tumor activity against human tumor leukemia cell lines was determined; assay type: functional; outline: as §4
SR = test: as §7; assay type: functional; outline: as §4
CCRF-CEM = test: as §7; assay type: functional; outline: as §4
HL-60 = test: as §7; assay type: functional; outline: as §4
K562 = test: as §7; assay type: functional; outline: as §4
RPMI-8226 = test: as §7; assay type: functional; outline: as §4
KB [9] = test: 50% reduction in the number of KB V20C resistant variant; assay type: functional, Homo sapiens; conditions: Homo sapiens, KB; read-out: ID50 (the source's name); outline: as §2
U-251 = test: (§8) In vitro anti tumor activity against human CNS cancer cell lines was determined; assay type: functional; outline: as §4
SNB-78 = test: as §8; assay type: functional; outline: as §4
SF-295 = test: as §8; assay type: functional; outline: as §4
SF-539 = test: as §8; assay type: functional; outline: as §4
SF-268 = test: as §8; assay type: functional; outline: as §4
SNB-19 = test: as §8; assay type: functional; outline: as §4
XF498 = test: as §8; assay type: functional; outline: as §4
SNB-75 = test: as §8; assay type: functional; outline: as §4
LXFL 529 = test: as §5; assay type: functional; outline: as §4
EKVX = test: as §5; assay type: functional; outline: as §4
HOP-92 = test: as §5; assay type: functional; outline: as §4
HOP-62 = test: as §5; assay type: functional; outline: as §4
NCI-H226 = test: as §5; assay type: functional; outline: as §4
NCI-H460 = test: as §5; assay type: functional; outline: as §4
NCI-H522 = test: as §5; assay type: functional; outline: as §4
NCI-H322M = test: as §5; assay type: functional; outline: as §4
A549 = test: as §5; assay type: functional; outline: as §4
DLD-1 = test: (§9) In vitro anti tumor activity against human colon tumor cell lines was determined; assay type: functional; outline: as §4
KM12 = test: as §9; assay type: functional; outline: as §4
HCT-15 = test: as §9; assay type: functional; outline: as §4
HCC 2998 = test: as §9; assay type: functional; outline: as §4
HT-29 = test: as §9; assay type: functional; outline: as §4
KM-20L2 = test: as §9; assay type: functional; outline: as §4
SW-620 = test: as §9; assay type: functional; outline: as §4
HCT-116 = test: as §9; assay type: functional; outline: as §4
COLO 205 = test: as §9; assay type: functional; outline: as §4
OVCAR-3 = test: (§10) In vitro anti tumor activity against human tumor Ovarian cancer cell lines was determined; assay type: functional; outline: as §4
IGROV-1 = test: as §10; assay type: functional; outline: as §4
OVCAR-8 = test: as §10; assay type: functional; outline: as §4
SK-OV-3 = test: as §10; assay type: functional; outline: as §4
OVCAR-4 = test: as §10; assay type: functional; outline: as §4
DMS-114 = test: (§11) In vitro anti tumor activity against human tumor small cell lung cancer cell lines was determined; assay type: functional; outline: as §4
DMS-273 = test: as §11; assay type: functional; outline: as §4
SK-MEL-28 = test: (§12) In vitro anti tumor activity against human melanoma cell lines was determined; assay type: functional; outline: as §4
LOX IMVI = test: as §12; assay type: functional; outline: as §4
SK-MEL-5 = test: as §12; assay type: functional; outline: as §4
UACC-62 = test: as §12; assay type: functional; outline: as §4
SK-MEL-2 = test: as §12; assay type: functional; outline: as §4
UACC-257 = test: as §12; assay type: functional; outline: as §4
M19-MEL = test: as §12; assay type: functional; outline: as §4
Malme-3M = test: as §12; assay type: functional; outline: as §4
M14 = test: as §12; assay type: functional; outline: as §4
Tumor Cell line [10] = test: Drug concentration required to cause 50% cell death; assay type: functional, Homo sapiens; conditions: Homo sapiens, Tumor Cell line; outline: as §3

## COc1cc([C@@H]2c3cc4c(cc3[C@@H](Nc3ccc(C(=O)O)cc3)[C@H]3COC(=O)[C@H]23)OCO4)cc(OC)c1O
Nucleic Acid
  Complex formation: > 6.9% and 1.9%
[1]
  ID50: > 100 µM

## COc1cc([C@@H]2c3cc4c(cc3[C@@H](NCCN3CCOCC3)[C@H]3COC(=O)[C@H]23)OCO4)cc(OC)c1O [listing 1 of 2 here]
Tumor Cell line [2]
  TGI: 11500 nM
KB [3]
  IC50: 2000 nM
Tumor Cell line [4]
  GI50: 1820 nM

## COc1cc([C@@H]2c3cc4c(cc3[C@@H](NCCCN(C)C)[C@H]3COC(=O)[C@H]23)OCO4)cc(OC)c1O
Tumor Cell line [2]
  TGI: 2190 nM
Tumor Cell line [4]
  GI50: 331 nM
Tumor Cell line [5]
  CC50: 12.6 µM
KB [6]
  IC50: 660 nM

## COc1cc([C@@H]2c3cc4c(cc3[C@@H](NCCN3CCOCC3)[C@H]3COC(=O)[C@H]23)OCO4)cc(OC)c1O [listing 2 of 2 here]
Tumor Cell line [2]; Homo sapiens, Tumor Cell line
  TGI: 10000 nM
KB [3]; Homo sapiens, KB, 72 h
  IC50: 4000 nM
Tumor Cell line [4]; Homo sapiens, Tumor Cell line
  GI50: 2450 nM

## COc1cc([C@@H]2c3cc4c(cc3[C@@H](NC3CCN(Cc5ccccc5)CC3)[C@H]3COC(=O)[C@H]23)OCO4)cc(OC)c1O
KB [7]
  IC50: 24 nM
Tumor Cell line [2]
  TGI: 525 nM
[8]
  GI50: 87.1 nM
NCI-H23
  GI50: 40.7 nM
RXF 393
  GI50: 398 nM
ACHN
  GI50: 18.2 nM
786-0
  GI50: 33.1 nM
SN12C
  GI50: 39.8 nM
TK-10
  GI50: 195 nM
UO-31
  GI50: 87.1 nM
CAKI-1
  GI50: 275 nM
KB [3]; Homo sapiens, KB, 72 h
  IC50: 21 nM
MOLT-4
  GI50: < 10 nM
SR
  GI50: 10 nM
CCRF-CEM
  GI50: 22.4 nM
HL-60
  GI50: 13.8 nM
K562
  GI50: 123 nM
RPMI-8226
  GI50: 53.7 nM
Tumor Cell line [4]; Homo sapiens, Tumor Cell line
  GI50: 87.1 nM
KB [9]
  IC50: 21.5 nM
U-251
  GI50: 26.3 nM
SNB-78
  GI50: 933 nM
SF-295
  GI50: 36.3 nM
SF-539
  GI50: 53.7 nM
SF-268
  GI50: 129 nM
SNB-19
  GI50: 93.3 nM
XF498
  GI50: 132 nM
SNB-75
  GI50: 219 nM
LXFL 529
  GI50: 437 nM
EKVX
  GI50: 776 nM
HOP-92
  GI50: 25.7 nM
HOP-62
  GI50: 26.9 nM
NCI-H226
  GI50: 11 nM
NCI-H460
  GI50: < 10 nM
NCI-H522
  GI50: 83.2 nM
NCI-H322M
  GI50: 1070 nM
A549
  GI50: 13.8 nM
DLD-1
  GI50: 427 nM
KM12
  GI50: 204 nM
HCT-15
  GI50: 123 nM
HCC 2998
  GI50: 174 nM
HT-29
  GI50: 138 nM
KM-20L2
  GI50: 204 nM
SW-620
  GI50: 75.9 nM
HCT-116
  GI50: 151 nM
COLO 205
  GI50: 178 nM
KB [6]
  IC50: 97.5 nM
OVCAR-3
  GI50: 302 nM
IGROV-1
  GI50: 38.9 nM
OVCAR-8
  GI50: 97.7 nM
SK-OV-3
  GI50: 53.7 nM
OVCAR-4
  GI50: 1120 nM
DMS-114
  GI50: 64.6 nM
DMS-273
  GI50: 21.9 nM
SK-MEL-28
  GI50: 324 nM
LOX IMVI
  GI50: 34.7 nM
SK-MEL-5
  GI50: 74.1 nM
UACC-62
  GI50: 36.3 nM
SK-MEL-2
  GI50: 240 nM
UACC-257
  GI50: 257 nM
M19-MEL
  GI50: 204 nM
Malme-3M
  GI50: 112 nM
M14
  GI50: 47.9 nM

## CCOC(=O)CC[C@H](NC(=O)c1ccc(N[C@@H]2c3cc4c(cc3[C@@H](c3cc(OC)c(O)c(OC)c3)[C@H]3C(=O)OC[C@@H]32)OCO4)cc1)C(=O)OCC
Nucleic Acid
  Complex formation: 83%
Tumor Cell line [2]; Homo sapiens, Tumor Cell line
  TGI: 339 nM
KB [3]; Homo sapiens, KB, 72 h
  IC50: < 400 nM
Tumor Cell line [4]; Homo sapiens, Tumor Cell line
  GI50: 50.1 nM
[1]
  ID50: 100 µM
Tumor Cell line [10]
  LC50: 2880 nM
